In the library only some 11% were active in any assay of this set; here they are far more common.
M1 agonist: M1 muscarinic receptor agonists, primary screen, CHO-M1 cells, Fluo-4 calcium, agonist mode. AID 626, 2007. 3% of 64,000 active. B-score at 10 µM. Fluo-4 calcium fluorescence; active compounds read high. Muscarinic acetylcholine receptor M1;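 active means fluorescence rise, raw or as B-score row- and column-corrected plate score, outside the 99.7% band of its plate's samples, either direction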
S1P1 ag pot: S1P1 agonists and agonism potentiators, primary screen, cell-based, primary and confirmation screens, CRE-bla reporter | 0.57% of 56,000 active | Sphingosine 1-phosphate receptor 1 (Homo sapiens), P21453 | activation, % at 9.5 µM | AID 449, 2006 | S1P1 CRE-bla cells, forskolin, beta-lactamase FRET, potentiator mode; S1P1 agonist co-added at EC20, 2 nM; 100% = saturating reference agonist, 0% = basal;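 active means activation above a cutoff set at the mean activation of all tested compounds plus 3 SD, cut at about 54% in these data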;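 further: forskolin at 4 µM as EC80 and the EC20 agonist is SEW2871; 100% = SEW2871 at its EC100 plus forskolin at EC80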
D1 allo mod: D1 CRE-luciferase signal change, two-sided – cell-based, HEK293 D1, dopamine EC30, D1 allosteric modulator project, primary screen; dopamine EC30 potentiation; actives deviate in either direction; D(1A) dopamine receptor (Homo sapiens), P21728; B-score at 10 µM; 5.9% of 58,000 active;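 active means luminescence count or its row- and column-corrected plate score outside the 99.7% band of the plate's sample wells, on either side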
M1 antagonist: antagonists of rat M1 muscarinic receptor; Muscarinic acetylcholine receptor M1 (Rattus norvegicus), P08482; CHO-M1 cells, Fluo-4 calcium, ACh EC80 antagonist mode; active compounds read low; B-score at 10 µM; 3.4% of 64,000 active;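 active means calcium fluorescence response, raw or row-and-column corrected B-score, differing from the plate sample mean either way at a set confidence level, mostly lower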
S1P3 agonist: human S1P3 receptor agonists, primary screen, cell-based, primary and confirmation, NFAT-BLA reporter | AID 373, 2006 | Sphingosine 1-phosphate receptor 3 (Homo sapiens), Q99500 | 0.1% of 60,000 active | activation, % at 4.5 µM | S1P3 NFAT-BLA reporter cells, agonism, FRET ratio; relative to 1 µM S1P, basal subtracted;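 active means activation above the screen-wide mean plus 3 SD, cut at about 4.5% in these data, passing the limit was not always enough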
Target sequence (Q99500 whole entry, looked up): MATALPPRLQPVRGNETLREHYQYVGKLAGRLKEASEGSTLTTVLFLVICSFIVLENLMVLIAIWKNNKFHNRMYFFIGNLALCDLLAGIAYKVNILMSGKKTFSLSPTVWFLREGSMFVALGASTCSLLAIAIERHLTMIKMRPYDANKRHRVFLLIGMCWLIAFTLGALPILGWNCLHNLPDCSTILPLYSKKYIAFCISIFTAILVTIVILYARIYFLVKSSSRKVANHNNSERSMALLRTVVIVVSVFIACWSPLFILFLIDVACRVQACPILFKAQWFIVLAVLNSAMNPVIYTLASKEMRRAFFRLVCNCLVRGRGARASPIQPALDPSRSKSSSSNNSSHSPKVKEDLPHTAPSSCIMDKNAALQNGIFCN
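Material: Human S1P3 NFAT-BLA reporter CHO cells | Incubation: Overnight plating, 4 h compound 37 °C, 2 h substrate RT | Signal: FRET β-lactamase substrate fluorescence, excitation 405 nm, 460/535 nm emission ratio, background-subtracted | Compound: 4.5 µM final, single dose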
D1 PAM confirm: D1 receptor positive allosteric modulators, retest, confirmation, cell-based, HEK293 D1, CRE-luciferase, duplicate; shares compounds with D1 allo mod; dopamine EC30 potentiation; active compounds read high; luminescence at 10 µM; 88% of 2,200 active;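 active means luminescence in either of two replicates above the same-plate mean plus 3 SD of the low-dose dopamine control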
D1 ag no DA: D1 receptor agonism without dopamine, confirmation, mechanism study for D1 allosteric modulator project, cell-based, HEK293 D1, CRE-luciferase, secondary assay 1 | AID 646, 2007 | 0.8% of 1,900 active | shares compounds with D1 allo mod | luminescence, no dopamine; active compounds read high | luminescence at 10 µM; in the data active means luminescence above about 3900
Isoprot counter: isoproterenol response counter-screen activity for D1 modulators; shares compounds with D1 allo mod; calls only at 10 µM; AID 647; 63% of 2,200 active; HEK293 D1 CRE-luciferase, isoproterenol EC30 counter-screen;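 active means luminescence in either replicate above plate mean of wells with a partly effective reference agonist dose plus 3 SD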;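 further: isoproterenol raises cAMP through native beta-adrenoceptor Gs so signal bypasses D1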
* marks the source's active call; other numbers are inactive results.

C/C(Cl)=C/Cn1c(SCc2ccc(Cl)cc2)nc2c1c(=O)[nH]c(=O)n2C was read as M1 agonist -0.47, S1P1 ag pot -20, D1 allo mod 8.8*, M1 antagonist -0.45, S1P3 agonist 0, D1 PAM confirm 10156*, D1 ag no DA 1472 and Isoprot counter active.
`COc1cccc(-n2nnnc2SCC(=O)c2cc(OC)ccc2OC)c1` gave S1P1 ag pot 2, D1 allo mod 4.2*, S1P3 agonist -2, D1 PAM confirm 4344, D1 ag no DA 1632 and Isoprot counter inactive.
`CCOC(=O)CSc1nc(-c2cccs2)nc2c1c(=O)n(C)c(=O)n2C` gave M1 agonist 0.33, S1P1 ag pot -2, M1 antagonist -0.35 and S1P3 agonist -1.
`N=c1c(S(=O)(=O)c2ccccc2)cc2c(=O)n3ccccc3nc2n1CCN1CCOCC1` gave M1 agonist -0.13, D1 allo mod -0.076 and M1 antagonist 0.52.
CNc1oc(-c2ccccc2)nc1C#N was read as M1 agonist 0.057, S1P1 ag pot 8, D1 allo mod 7.4*, M1 antagonist -1.3, S1P3 agonist -2, D1 PAM confirm 11304*, D1 ag no DA 1648 and Isoprot counter active.
Screening CCC(=O)N=c1sc2c(C)cc(C)cc2n1CC(=O)OC returned M1 agonist 0.42, S1P1 ag pot -17, D1 allo mod 0.48, M1 antagonist -0.25 and S1P3 agonist 0.
Brc1ccc(-c2nn3c(Cc4ccccc4)nnc3s2)o1 was read as M1 agonist 0.027, S1P1 ag pot 14, D1 allo mod 3.8*, M1 antagonist 0.47, S1P3 agonist -1, D1 PAM confirm 11236*, D1 ag no DA 1820 and Isoprot counter inactive.
`O=S(=O)(O)c1nnc2sc3ccccc3n12` gave M1 agonist -0.46, S1P1 ag pot 10, D1 allo mod 0.33, M1 antagonist 0.015 and S1P3 agonist 1.
`Cc1nc2cccc(C(=O)NC3CCCCC3)c2o1` gave M1 agonist 0.079, S1P1 ag pot 1, D1 allo mod 14*, M1 antagonist -0.81, S1P3 agonist 1, D1 PAM confirm 19668* and Isoprot counter active.
`COc1cc2c(cc1OC)-c1cc(Nc3ccc4c(c3)OCCO4)nc(=O)n1CC2` gave M1 agonist -0.0016, S1P1 ag pot -57, D1 allo mod 24*, M1 antagonist -2.6, S1P3 agonist 0, D1 PAM confirm 13360*, D1 ag no DA 1788 and Isoprot counter active.
Screening O=S(=O)(NC1CCCCCC1)c1cccc2cccnc12 returned M1 agonist -0.26, S1P1 ag pot -3, D1 allo mod 5.5*, M1 antagonist 0.011, S1P3 agonist 0, D1 PAM confirm 9760*, D1 ag no DA 1524 and Isoprot counter active.
O=C(NCCN1CCN(c2cccc(Cl)c2)CC1)c1cccn2c(=O)c3ccccc3nc12 was read as M1 agonist 0.73, D1 allo mod -1.2 and M1 antagonist -0.076.

Screening data: PubChem BioAssay, several laboratories
